# Measured values gathered from unrelated publications.
# Target: Serine/threonine-protein kinase TNNI3K (TNNI3K, Homo sapiens, UniProt Q59H18)
# Sequence (Q59H18 1-835, as in one of the studies): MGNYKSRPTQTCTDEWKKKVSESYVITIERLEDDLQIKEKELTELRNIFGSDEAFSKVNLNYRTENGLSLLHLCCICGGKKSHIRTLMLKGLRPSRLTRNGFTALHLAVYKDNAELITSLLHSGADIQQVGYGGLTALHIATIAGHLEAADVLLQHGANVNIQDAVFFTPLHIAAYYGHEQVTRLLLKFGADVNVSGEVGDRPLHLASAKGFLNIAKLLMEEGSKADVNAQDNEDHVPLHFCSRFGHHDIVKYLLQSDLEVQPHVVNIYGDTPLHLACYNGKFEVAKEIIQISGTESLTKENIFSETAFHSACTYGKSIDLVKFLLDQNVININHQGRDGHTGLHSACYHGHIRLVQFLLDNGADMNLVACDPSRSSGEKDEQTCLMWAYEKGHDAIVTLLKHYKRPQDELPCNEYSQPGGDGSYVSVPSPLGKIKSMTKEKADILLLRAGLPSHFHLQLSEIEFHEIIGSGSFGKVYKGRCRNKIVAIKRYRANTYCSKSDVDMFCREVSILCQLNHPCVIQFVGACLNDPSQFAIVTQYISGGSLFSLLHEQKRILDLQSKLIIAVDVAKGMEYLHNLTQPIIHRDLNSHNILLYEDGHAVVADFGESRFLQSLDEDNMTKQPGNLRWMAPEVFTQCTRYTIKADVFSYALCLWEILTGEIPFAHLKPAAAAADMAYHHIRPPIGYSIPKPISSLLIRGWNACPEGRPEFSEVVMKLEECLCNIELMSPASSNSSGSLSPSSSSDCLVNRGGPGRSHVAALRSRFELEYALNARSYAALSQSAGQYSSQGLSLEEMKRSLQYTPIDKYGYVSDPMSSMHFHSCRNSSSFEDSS
Compound,assay,setting,remaining binding [%]
C[C@@H]1CCN(c2nccc(-c3cnn4ncccc34)n2)C1,binding,1 µM,100
Cc1cnc(Nc2ccc(C(=O)N3CCC(N4CCCC4)CC3)cc2)nc1-c1cc2ccccc2s1,"binding, competition with immobilised ligand",1 µM,31
C=CC(=O)N1CCC(C(=O)NCC(=O)N2CCN(c3nc(-c4cnc(N)nc4C(F)F)nc(N4CCOCC4)n3)CC2)CC1,"binding, competition with immobilised ligand",1 µM,100
Nc1ncc2c(n1)-c1c([nH]c3ccc(C#CC4CC4)cc13)CCCC2,"binding, competition with immobilised ligand",1 µM,94
CN(CCCC(F)(F)F)c1nccc(-c2cnn3ncccc23)n1,binding,1 µM,100
O=C(NCCCN1CCOCC1)c1ccc(Nc2ncc(Cl)c(-c3ccc(Cl)s3)n2)cc1,"binding, competition with immobilised ligand",1 µM,78
c1cncc(-c2cccc(Nc3nccc(NC4CCCCC4)n3)c2)c1,"binding, competition with immobilised ligand",10 µM,95
CCN1CCN(Cc2ccc(C(=O)Nc3ccc(C)c(Oc4ccc5c(c4)CC(=O)N5)c3)cc2C(F)(F)F)CC1,"binding, competition with immobilised ligand",1 µM,88
CS(=O)(=O)c1cc(C2(NC(=O)c3cncc4c3cnn4-c3ccc(F)cc3)CC2)ccn1,"cell-free assay, competition with immobilised ligand",1 µM,64
CNC(=O)[C@@H]1CC[C@@H](n2c(-c3ccc4cnccc4c3)nc3ccc(C(=O)NCc4cccc(C(N)=O)c4)cc32)C1,"binding, competition with immobilised ligand",1 µM,100
O=C(c1ccc(Nc2nccc(-c3cc4ccccc4s3)n2)cc1)N1CCC(N2CCCC2)CC1,"binding, competition with immobilised ligand",1 µM,71
COc1ncc2cc3ccccc3nc2c1C#N,"cell-free assay, competition with immobilised ligand",5 µM,100
Cc1nc(C2CCN(C(=O)c3ccc(OC(F)(F)F)cc3N)CC2)c2ncc(N3CCN(C)CC3)cc2n1,"cell-free assay, competition with immobilised ligand",1 µM,100
CN(C)c1ncc(F)c(-c2cnn3ncccc23)n1,binding,1 µM,100
COc1ccc2cc(OCC3(C(=O)O)CN(C(=O)c4ccc(F)cc4)C3)ccc2c1,"cell-free assay, competition with immobilised ligand",1 µM,100
CN(C)c1nccc(-c2cnn3ncccc23)n1,binding,1 µM,100
Nc1cnc(N2CCc3cc(S(=O)(=O)Nc4c(F)cc(Cl)cc4F)cc(N4CCCC4=O)c32)nc1,"binding, competition with immobilised ligand",1 µM,49
O=C(Nc1c[nH]nc1C(=O)NC1CCNCC1)c1cc(F)cc(F)c1,"binding, competition with immobilised ligand",1 µM,95
CC1CCCN1c1nccc(-c2cnn3ncccc23)n1 (stereo not shown),binding,1 µM,99
O=C(NCCCC1CCCCC1)c1ccc(CNC(=O)c2cnn(-c3ccccc3)c2C(F)(F)F)cc1,"cell-free assay, competition with immobilised ligand",0.1 µM,79
N[C@H]1CCN(c2nccc(-c3cnn4ncccc34)n2)C1,binding,1 µM,100
CCCCN(CCCC)C(=O)CN1C[C@H](c2cc(OC)c3c(c2)OCO3)[C@@H](C(=O)O)[C@@H]1CC(C)(C)CCC,"cell-free assay, competition with immobilised ligand",1 µM,100
